{"data": "Experimental data collected from several papers", "target": "STE20/SPS1-related proline-alanine-rich protein kinase (STK39, Homo sapiens, UniProt Q9UEW8)", "note": "Compare with care: the assays were run in different laboratories."}
{"SMILES": "COc1cc(Nc2ncc(F)c(Nc3ccc4c(n3)NC(=O)C(C)(C)O4)n2)cc(OC)c1OC", "assay": "binding", "setting": "10 µM", "measurement": "inhibition", "value": "65%"}
{"SMILES": "Cc1nn(C)cc1-c1nc2c(N3CCN(Cc4ccc(Cl)cc4)CC3)c(Cl)cnc2[nH]1", "assay": "binding, competition with immobilised ligand", "setting": "1 µM", "measurement": "remaining binding", "value": "100%"}
{"SMILES": "N#CC1(c2ccccn2)CCN(Cc2cc(C(=O)O)c(=O)n3ccccc23)CC1", "assay": "cell-free assay, competition with immobilised ligand", "setting": "1 µM", "measurement": "remaining binding", "value": "56%"}
{"SMILES": "Nc1ncc(-c2nc(N3CCOCC3)nc(N3CCOCC3)n2)c(C(F)F)n1", "assay": "binding, competition with immobilised ligand", "setting": "10 µM", "measurement": "remaining binding", "value": "70%"}
{"SMILES": "CC(C)(C)c1cc(C=C(C#N)C#N)cc(Br)c1O", "assay": "enzyme activity, inhibitor", "setting": "0.5 µM", "measurement": "remaining activity", "value": "87.6%"}
{"SMILES": "COc1ncccc1-c1cnn2ccc(N3CCN(C(=O)OC(C)C)CC3)nc12", "assay": "binding, competition with immobilised ligand", "setting": "1 µM", "measurement": "remaining binding", "value": "88%"}
{"SMILES": "O=c1[nH]c2ccccc2n1C1CCN(Cc2ccc(-c3[nH]c4cc5ncnc5cc4nc3-c3ccccc3)cc2)CC1", "assay": "cell-free assay", "setting": "0.5 µM", "measurement": "remaining signal", "value": "98.2%"}
{"SMILES": "Cn1cncc1[C@](O)(COc1ccc(C#N)cc1-c1ccc(OC(F)(F)F)cc1)c1ccc(C#N)cc1", "assay": "cell-free assay, competition with immobilised ligand", "setting": "1 µM", "measurement": "remaining binding", "value": "50%"}
